In brackets after ≈: the same amount, converted by molar mass.
Columns and labels:
Format in all cases: functional
Aspergillus niger [1] = experiment: Antifungal activity against Aspergillus niger ATCC 9029 after 24 hrs by broth microdilution method; conditions: ATCC 9029, 24 h
How it was run: (§1)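 Broth dilution MIC, with fluconazole as the comparator. Each drug was serially diluted tenfold in BHI broth over nine tubes (10^-1 to 10^-9). Each tube received a suspension of stock culture diluted in BHI. Tubes were kept 24 h at 37 °C, and growth was judged by turbidity.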

Candida albicans [2] = experiment: Antifungal activity against Candida albicans ATCC 2091 after 24 hrs by broth microdilution method; conditions: ATCC 2091, 24 h; how it was run: as §1
Pseudomonas aeruginosa = experiment: Antibacterial activity against Pseudomonas aeruginosa ATCC 25619 after 24 hrs by broth microdilution method; conditions: ATCC 25619, 24 h
How it was run: (§2)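 Broth dilution MIC, with ciprofloxacin as the comparator. Nine […] serial dilutions of each drug (10^-1 to 10^-9) were made in brain heart infusion (BHI) broth. Stock culture was diluted into BHI, and this suspension was added to each dilution tube. Tubes were incubated 24 h at 37 °C, and the MIC was read by turbidity.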

Escherichia coli = experiment: Antibacterial activity against Escherichia coli ATCC 25922 after 24 hrs by broth microdilution method; conditions: ATCC 25922, 24 h; how it was run: as §2
Enterococcus faecalis = experiment: Antibacterial activity against Enterococcus faecalis ATCC 35550 after 24 hrs by broth microdilution method; conditions: ATCC 35550, 24 h; how it was run: as §2
Staphylococcus aureus = experiment: Antibacterial activity against Staphylococcus aureus ATCC 12598 after 24 hrs by broth microdilution method; conditions: ATCC 12598, 24 h; how it was run: as §2
Aspergillus niger [3] = experiment: Ratio of fluconazole MIC to compound MIC for Aspergillus niger ATCC 9029 after 24 hrs by broth microdilution method
Candida albicans [4] = experiment: Ratio of fluconazole MIC to compound MIC for Candida albicans ATCC 2091 after 24 hrs by broth microdilution method

Compound | MIC (Aspergillus niger [1]) [µg/mL] | MIC (Candida albicans [2]) [µg/mL] | MIC (Pseudomonas aeruginosa) [µg/mL] | MIC (Escherichia coli) [µg/mL] | MIC (Enterococcus faecalis) [µg/mL] | MIC (Staphylococcus aureus) [µg/mL] | Ratio (Aspergillus niger [3]) | Ratio (Candida albicans [4])
CCOC(=O)c1cc(O)c(OCc2cc(=O)oc3c2ccc2ccccc23)c(O)c1 | 100 (≈ 246 µM) | 100 (≈ 246 µM) | 100 (≈ 246 µM) | 100 (≈ 246 µM) | 0.2 (≈ 0.492 µM) | 1.6 (≈ 3.94 µM) |  | 
CCOC(=O)c1cc(O)c(OCc2cc(=O)oc3ccc(OC)cc23)c(O)c1 | 100 (≈ 259 µM) | 100 (≈ 259 µM) | 100 (≈ 259 µM) | 100 (≈ 259 µM) | 0.2 (≈ 0.518 µM) | 0.8 (≈ 2.07 µM) |  | 
CCOC(=O)c1cc(O)c(OCc2cc(=O)oc3cc(OC)ccc23)c(O)c1 | 100 (≈ 259 µM) | 100 (≈ 259 µM) | 100 (≈ 259 µM) | 100 (≈ 259 µM) | 0.8 (≈ 2.07 µM) | 1.6 (≈ 4.14 µM) |  | 
CCOC(=O)c1cc(O)c(OCc2cc(=O)oc3ccc(Cl)cc23)c(O)c1 | 100 (≈ 256 µM) | 100 (≈ 256 µM) | 100 (≈ 256 µM) | 100 (≈ 256 µM) | 0.2 (≈ 0.512 µM) | 0.4 (≈ 1.02 µM) |  | 
CCOC(=O)c1cc(O)c(OCc2cc(=O)oc3cc(Cl)ccc23)c(O)c1 | 100 (≈ 256 µM) | 100 (≈ 256 µM) | 100 (≈ 256 µM) | 100 (≈ 256 µM) | 3.12 (≈ 8 µM) | 12.5 (≈ 32 µM) |  | 
CCOC(=O)C(Cc1ccc(OCc2cc(=O)oc3ccc(C)cc23)cc1)NC(=O)c1ccccc1 (stereo unspecified) | 0.2 (≈ 0.412 µM) | 0.2 (≈ 0.412 µM) | 100 (≈ 206 µM) | 100 (≈ 206 µM) | 0.8 (≈ 1.65 µM) | 100 (≈ 206 µM) | 40 | 80
CCOC(=O)C(Cc1ccc(OCc2cc(=O)oc3cc(C)ccc23)cc1)NC(=O)c1ccccc1 (stereo unspecified) | 0.2 (≈ 0.412 µM) | 0.2 (≈ 0.412 µM) | 100 (≈ 206 µM) | 100 (≈ 206 µM) | 0.8 (≈ 1.65 µM) |  | 40 | 80
CCOC(=O)C(Cc1ccc(OCc2cc(=O)oc3ccc(OC)cc23)cc1)NC(=O)c1ccccc1 (stereo unspecified) | 0.2 (≈ 0.399 µM) | 0.2 (≈ 0.399 µM) | 100 (≈ 199 µM) | 100 (≈ 199 µM) | 0.4 (≈ 0.798 µM) | 100 (≈ 199 µM) | 40 | 80
CCOC(=O)C(Cc1ccc(OCc2cc(=O)oc3cc(OC)ccc23)cc1)NC(=O)c1ccccc1 (stereo unspecified) | 0.2 (≈ 0.399 µM) | 0.2 (≈ 0.399 µM) | 100 (≈ 199 µM) | 100 (≈ 199 µM) | 0.8 (≈ 1.6 µM) | 100 (≈ 199 µM) | 40 | 80
CCOC(=O)C(Cc1ccc(OCc2cc(=O)oc3cc(C)cc(C)c23)cc1)NC(=O)c1ccccc1 (stereo unspecified) | 0.2 (≈ 0.4 µM) | 1.6 (≈ 3.2 µM) | 100 (≈ 200 µM) | 100 (≈ 200 µM) | 0.2 (≈ 0.4 µM) |  | 40 | 
CCOC(=O)C(Cc1ccc(OCc2cc(=O)oc3c(C)c(C)ccc23)cc1)NC(=O)c1ccccc1 (stereo unspecified) | 0.2 (≈ 0.4 µM) | 0.8 (≈ 1.6 µM) | 100 (≈ 200 µM) | 100 (≈ 200 µM) | 0.2 (≈ 0.4 µM) | 100 (≈ 200 µM) | 40 | 
CCOC(=O)C(Cc1ccc(OCc2cc(=O)oc3ccc4ccccc4c23)cc1)NC(=O)c1ccccc1 (stereo unspecified) | 0.2 (≈ 0.383 µM) | 1.6 (≈ 3.07 µM) |  | 100 (≈ 192 µM) | 0.4 (≈ 0.767 µM) |  | 40 | 
CCOC(=O)C(Cc1ccc(OCc2cc(=O)oc3c2ccc2ccccc23)cc1)NC(=O)c1ccccc1 (stereo unspecified) | 0.2 (≈ 0.383 µM) | 12.5 (≈ 24 µM) | 100 (≈ 192 µM) | 100 (≈ 192 µM) | 0.2 (≈ 0.383 µM) | 50 (≈ 95.9 µM) | 40 | 
CCOC(=O)C(Cc1ccc(OCc2cc(=O)oc3ccc(Cl)cc23)cc1)NC(=O)c1ccccc1 (stereo unspecified) | 0.2 (≈ 0.395 µM) | 50 (≈ 98.8 µM) | 100 (≈ 198 µM) |  | 0.2 (≈ 0.395 µM) | 100 (≈ 198 µM) | 40 | 
CCOC(=O)C(Cc1ccc(OCc2cc(=O)oc3cc(Cl)ccc23)cc1)NC(=O)c1ccccc1 (stereo unspecified) | 0.2 (≈ 0.395 µM) | 50 (≈ 98.8 µM) | 100 (≈ 198 µM) |  | 0.2 (≈ 0.395 µM) |  | 40 | 
CCOC(=O)c1cc(O)c(OCc2cc(=O)oc3ccc(C)cc23)c(O)c1 | 100 (≈ 270 µM) | 100 (≈ 270 µM) | 100 (≈ 270 µM) | 100 (≈ 270 µM) | 0.2 (≈ 0.54 µM) | 1.6 (≈ 4.32 µM) |  | 
CCOC(=O)c1cc(O)c(OCc2cc(=O)oc3cc(C)ccc23)c(O)c1 | 100 (≈ 270 µM) | 100 (≈ 270 µM) | 100 (≈ 270 µM) | 100 (≈ 270 µM) | 0.2 (≈ 0.54 µM) | 12.5 (≈ 33.8 µM) |  | 
CCOC(=O)c1cc(O)c(OCc2cc(=O)oc3cc(C)cc(C)c23)c(O)c1 | 100 (≈ 260 µM) | 100 (≈ 260 µM) | 100 (≈ 260 µM) | 100 (≈ 260 µM) | 0.2 (≈ 0.52 µM) | 0.8 (≈ 2.08 µM) |  | 
CCOC(=O)c1cc(O)c(OCc2cc(=O)oc3c(C)c(C)ccc23)c(O)c1 | 100 (≈ 260 µM) | 100 (≈ 260 µM) | 100 (≈ 260 µM) | 100 (≈ 260 µM) | 0.2 (≈ 0.52 µM) | 0.2 (≈ 0.52 µM) |  | 
CCOC(=O)c1cc(O)c(OCc2cc(=O)oc3ccc4ccccc4c23)c(O)c1 | 100 (≈ 246 µM) | 100 (≈ 246 µM) | 100 (≈ 246 µM) | 100 (≈ 246 µM) | 0.2 (≈ 0.492 µM) | 0.4 (≈ 0.984 µM) |  | 
O=C(O)c1cn(C2CC2)c2cc(N3CCNCC3)c(F)cc2c1=O [CIPROFLOXACIN] |  |  |  |  | 2 (≈ 6.04 µM) | 2 (≈ 6.04 µM) |  | 
OC(Cn1cncn1)(Cn1cncn1)c1ccc(F)cc1F [FLUCONAZOLE] | 8 (≈ 26.1 µM) | 16 (≈ 52.2 µM) |  |  |  |  |  | 

Reference: ChEMBL document CHEMBL3085670, “Synthesis, biological evaluation and docking studies of 4-aryloxymethyl coumarins derived from substructures and degradation products of vancomycin” (2013)
